How the values were obtained:
Tetranychus cinnabarinus [1] = assay: Acaricidal activity against Tetranychus cinnabarinus (carmine spider mite) eggs at 600 mg/kg by leaf dip method; type: functional, Egg
Helicoverpa armigera [2] = assay: Stomach toxicity against third-instars Helicoverpa armigera assessed as larvicidal activity at 110 mg/kg at 25 +/- 1 degC after 3 days; type: functional
Procedure, shortened: (§1)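 Diet-incorporation assay on third-instar larvae. Samples dissolved in acetone to the desired final concentrations; 3 mL of test solution mixed evenly into about 27 g of prepared feed, then dispensed into 24-well plates. Run in triplicate at 25 ± 1 °C. Dead/alive scoring 3 days after treatment; mortality corrected by Abbott's formula on a 0–100 scale.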

Tetranychus cinnabarinus [3] = assay: Acaricidal activity against Tetranychus cinnabarinus (carmine spider mite) adults at 600 mg/kg by leaf dip method; type: functional
Culex pipiens pallens [4] = assay: Larvicidal activity against Culex pipiens pallens (mosquito) at 5 mg/kg; type: functional
Tetranychus cinnabarinus [5] = assay: Acaricidal activity against Tetranychus cinnabarinus (carmine spider mite) larvae at 200 mg/kg by leaf dip method; type: functional
Tetranychus cinnabarinus [6] = assay: Acaricidal activity against Tetranychus cinnabarinus (carmine spider mite) eggs at 200 mg/kg by leaf dip method; type: functional, Egg
Culex pipiens pallens [7] = assay: Larvicidal activity against Culex pipiens pallens (mosquito) at 2 mg/kg; type: functional
Tetranychus cinnabarinus [8] = assay: Acaricidal activity against Tetranychus cinnabarinus (carmine spider mite) larvae at 600 mg/kg by leaf dip method; type: functional
Aphis craccivora [9] = assay: Larvicidal activity against Aphis craccivora (cowpea aphid) at 600 mg/kg by leaf dip method; type: functional
Plutella xylostella [10] = assay: Stomach toxicity against Plutella xylostella (diamondback moth) assessed as larvicidal activity at 600 mg/kg by leaf dip method; type: functional
Helicoverpa armigera [11] = assay: Stomach toxicity against third-instars Helicoverpa armigera assessed as larvicidal activity at 55 mg/kg at 25 +/- 1 degC after 3 days; type: functional; procedure, shortened: as §1
Plutella xylostella [12] = assay: Stomach toxicity against Plutella xylostella (diamondback moth) assessed as larvicidal activity at 200 mg/kg by leaf dip method; type: functional
Aphis craccivora [13] = assay: Larvicidal activity against Aphis craccivora (cowpea aphid) at 200 mg/kg by leaf dip method; type: functional
Helicoverpa armigera [14] = assay: Stomach toxicity against third-instars Helicoverpa armigera assessed as larvicidal activity at 22 mg/kg at 25 +/- 1 degC after 3 days; type: functional; procedure, shortened: as §1
Helicoverpa armigera [15] = assay: Stomach toxicity against third-instars Helicoverpa armigera assessed as larvicidal activity at 11 mg/kg at 25 +/- 1 degC after 3 days; type: functional; procedure, shortened: as §1
Tetranychus cinnabarinus [16] = assay: Acaricidal activity against Tetranychus cinnabarinus (carmine spider mite) adults at 200 mg/kg by leaf dip method; type: functional
Helicoverpa armigera [17] = assay: Stomach toxicity against third-instars Helicoverpa armigera assessed as larvicidal activity at 5.5 mg/kg at 25 +/- 1 degC after 3 days; type: functional; procedure, shortened: as §1
Culex pipiens pallens [18] = assay: Larvicidal activity against Culex pipiens pallens (mosquito) at 0.5 mg/kg; type: functional
Culex pipiens pallens [19] = assay: Larvicidal activity against Culex pipiens pallens (mosquito) at 1 mg/kg; type: functional

Row | Structure (SMILES) | Activity (Tetranychus cinnabarinus [1]) | Activity (Helicoverpa armigera [2]) | Activity (Tetranychus cinnabarinus [3]) | Activity (Culex pipiens pallens [4]) | Activity (Tetranychus cinnabarinus [5]) | Activity (Tetranychus cinnabarinus [6]) | Activity (Culex pipiens pallens [7]) | Activity (Tetranychus cinnabarinus [8]) | Activity (Aphis craccivora [9]) | Activity (Plutella xylostella [10]) | Activity (Helicoverpa armigera [11]) | Activity (Plutella xylostella [12]) | Activity (Aphis craccivora [13]) | Activity (Helicoverpa armigera [14]) | Activity (Helicoverpa armigera [15]) | Activity (Tetranychus cinnabarinus [16]) | Activity (Helicoverpa armigera [17]) | Activity (Culex pipiens pallens [18]) | Activity (Culex pipiens pallens [19])
1 | CCc1nn(C)c(C(=O)NC(CO)c2ccc(Cl)cc2)c1Cl (stereo not drawn) | 10% | 100% | 0% | 30% | 0% | 0% | 0% | 25% | 100% | 30% | 100% | 0% | 95% | 40% | 0% | – | – | – | –
2 | CCc1cc(C(=O)NC(CO)c2ccc(Oc3ccccc3)cc2)n(C)n1 (stereo not drawn) | 20% | 100% | 30% | 30% | – | 0% | 0% | 0% | 95% | 90% | 100% | 45% | 70% | 30% | 0% | 0% | – | – | –
3 | CCc1nn(C)c(C(=O)NC(CO)c2ccc(Oc3ccccc3)cc2)c1Cl (stereo not drawn) | 15% | 100% | 0% | 100% | 0% | 0% | 100% | 30% | 100% | 60% | 100% | 20% | 50% | 70% | 40% | – | 0% | 0% | 40%
4 | CCc1cc(C2=NC(c3ccc(Cl)cc3)CO2)n(C)n1 (stereo not drawn) | 100% | 100% | 20% | 10% | 20% | 80% | 0% | 40% | 100% | 60% | 100% | 15% | 90% | 70% | 40% | 0% | 0% | – | –
5 | CCCCCOc1ccc(C2COC(c3cc(CC)nn3C)=N2)cc1 (stereo not drawn) | 50% | 100% | 20% | 30% | 0% | 40% | 0% | 30% | 75% | 30% | 100% | 0% | 20% | 30% | 0% | 0% | – | – | –
6 | CCc1cc(C2=NC(c3ccc(Oc4ccccc4)cc3)CO2)n(C)n1 (stereo not drawn) | 90% | 100% | 40% | 30% | 50% | 50% | 0% | 70% | 50% | 70% | 100% | 45% | 20% | 40% | 0% | 10% | – | – | –
7 | CCc1nn(C)c(C(=O)NC(CO)c2ccc(C(C)(C)C)cc2)c1Cl (stereo not drawn) | 40% | 100% | 10% | 20% | – | 0% | 0% | 25% | 100% | 80% | 100% | 40% | 80% | 40% | 0% | 0% | – | – | –
8 | CCCCCOc1ccc(C(CO)NC(=O)c2c(Cl)c(CC)nn2C)cc1 (stereo not drawn) | 30% | 100% | 15% | 20% | 0% | 20% | 0% | 20% | 100% | 90% | 100% | 30% | 95% | 30% | 0% | 0% | – | – | –
9 | CCCCCOc1ccc(C(CCl)NC(=O)c2cc(CC)nn2C)cc1 (stereo not drawn) | 70% | 100% | 0% | 100% | 40% | 50% | 60% | 70% | 100% | 15% | 100% | 0% | 80% | 40% | 0% | – | – | – | 0%
10 | CCc1nn(C)c(C(=O)NC(CCl)c2ccc(C(C)(C)C)cc2)c1Cl (stereo not drawn) | 34% | 100% | 0% | 100% | 0% | 30% | 100% | 30% | 100% | 90% | 100% | 30% | 100% | 100% | 20% | – | 0% | 0% | 40%
11 | CCc1cc(C(=O)NC(CO)c2ccc(C(C)(C)C)cc2)n(C)n1 (stereo not drawn) | 50% | 100% | 0% | 10% | – | 40% | 0% | 0% | 70% | 70% | 100% | 60% | 50% | 60% | 10% | – | 0% | – | –
12 | CCc1cc(C(=O)NC(CO)c2ccc(Cl)cc2)n(C)n1 (stereo not drawn) | 0% | 100% | 25% | 20% | 0% | – | 0% | 25% | 98% | 100% | 100% | 60% | 75% | 50% | 0% | 0% | – | – | –
13 | CCCCCOc1ccc(C(CCl)NC(=O)c2c(Cl)c(CC)nn2C)cc1 (stereo not drawn) | 40% | 100% | 0% | 100% | 0% | 0% | 70% | 30% | 100% | 90% | 100% | 45% | 45% | 100% | 60% | – | 10% | – | 0%
14 | CCc1nn(C)c(C2=NC(c3ccc(Cl)cc3)CO2)c1Cl (stereo not drawn) | 40% | 100% | 10% | 100% | 0% | 0% | 50% | 20% | 60% | 0% | 100% | – | 35% | 100% | 90% | 0% | 60% | – | 0%
15 | CCc1cc(C(=O)NC(CCl)c2ccc(Cl)cc2)n(C)n1 (stereo not drawn) | 30% | 100% | 0% | 10% | 0% | 0% | 0% | 20% | 30% | 30% | 100% | 0% | 0% | 20% | 0% | – | – | – | –
16 | CCCCCOc1ccc(C(CO)NC(=O)c2cc(CC)nn2C)cc1 (stereo not drawn) | 20% | 100% | 45% | 20% | 0% | 0% | 0% | 20% | 100% | 45% | 100% | 30% | 85% | 60% | 20% | 0% | 0% | – | –

Reference: ChEMBL document CHEMBL3046583, “Design, synthesis, and insecticidal activity of novel pyrazole derivatives containing α-hydroxymethyl-N-benzyl carboxamide, α-chloromethyl-N-benzyl carboxamide, and 4,5-dihydrooxazole moieties” (2012)
